Data as given in ChEMBL document CHEMBL1152266, “Synthesis of 3,6-diazabicyclo[3.1.1]heptanes as novel ligands for neuronal nicotinic acetylcholine receptors” (Bioorg Med Chem Lett, 2008).

Experiments:
[1] = target: Neuronal acetylcholine receptor subunit alpha-7 (Rattus norvegicus, UniProt Q05941); assay: Displacement of [3H]alpha-bungarotoxin form alpha7 nAChR in rat cortex
[2] = target: Neuronal acetylcholine receptor; alpha4/beta2 (Rattus norvegicus, UniProt P09483+P12390); assay: Displacement of [3H]epibatidine form alpha4beta2 nAChR in rat cortex
Chain of Neuronal acetylcholine receptor; alpha4/beta2 (P09483 whole entry): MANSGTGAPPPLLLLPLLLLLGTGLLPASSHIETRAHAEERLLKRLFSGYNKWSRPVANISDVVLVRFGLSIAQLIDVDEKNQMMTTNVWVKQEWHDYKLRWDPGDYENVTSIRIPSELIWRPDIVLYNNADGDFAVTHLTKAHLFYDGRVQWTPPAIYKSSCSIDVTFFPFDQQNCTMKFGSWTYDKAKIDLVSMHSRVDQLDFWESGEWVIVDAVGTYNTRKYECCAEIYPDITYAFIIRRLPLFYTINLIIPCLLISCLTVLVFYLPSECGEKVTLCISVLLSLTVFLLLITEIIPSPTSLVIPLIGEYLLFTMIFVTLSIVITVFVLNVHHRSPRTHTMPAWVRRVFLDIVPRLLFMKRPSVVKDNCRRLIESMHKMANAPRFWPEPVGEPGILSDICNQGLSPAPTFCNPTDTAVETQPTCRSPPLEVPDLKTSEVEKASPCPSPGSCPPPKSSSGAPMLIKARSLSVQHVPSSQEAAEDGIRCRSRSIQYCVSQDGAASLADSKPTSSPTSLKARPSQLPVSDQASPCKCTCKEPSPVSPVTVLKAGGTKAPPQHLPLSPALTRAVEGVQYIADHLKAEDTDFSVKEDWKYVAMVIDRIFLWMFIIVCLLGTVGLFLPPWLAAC
Chain of Neuronal acetylcholine receptor; alpha4/beta2 (P12390 whole entry): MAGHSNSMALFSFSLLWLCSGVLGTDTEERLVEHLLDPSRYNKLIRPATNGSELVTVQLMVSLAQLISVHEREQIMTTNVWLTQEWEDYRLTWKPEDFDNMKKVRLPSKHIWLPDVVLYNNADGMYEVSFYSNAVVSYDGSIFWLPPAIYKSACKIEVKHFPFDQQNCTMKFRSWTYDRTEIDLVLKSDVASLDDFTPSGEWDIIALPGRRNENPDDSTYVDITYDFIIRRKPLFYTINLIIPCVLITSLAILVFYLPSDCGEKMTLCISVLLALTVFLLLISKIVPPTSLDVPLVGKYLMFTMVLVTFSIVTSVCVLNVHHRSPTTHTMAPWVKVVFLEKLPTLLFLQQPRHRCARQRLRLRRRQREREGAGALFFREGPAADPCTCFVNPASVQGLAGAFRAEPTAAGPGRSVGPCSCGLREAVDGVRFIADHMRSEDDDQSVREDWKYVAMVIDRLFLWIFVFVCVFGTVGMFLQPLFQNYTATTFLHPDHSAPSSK
How it was run: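 Radioligand binding in rat cortex tissue using [³H]-epibatidine to label α4β2 sites. Ki reported as the mean (% coefficient of variation) of three independent determinations.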

Rattus norvegicus = species on record: Rattus norvegicus; assay: Selectivity ratio of Ki for rat alpha7 nAChR to Ki for rat alpha4beta2 nAChR

Chain of Neuronal acetylcholine receptor subunit alpha-7 (Q05941 whole entry): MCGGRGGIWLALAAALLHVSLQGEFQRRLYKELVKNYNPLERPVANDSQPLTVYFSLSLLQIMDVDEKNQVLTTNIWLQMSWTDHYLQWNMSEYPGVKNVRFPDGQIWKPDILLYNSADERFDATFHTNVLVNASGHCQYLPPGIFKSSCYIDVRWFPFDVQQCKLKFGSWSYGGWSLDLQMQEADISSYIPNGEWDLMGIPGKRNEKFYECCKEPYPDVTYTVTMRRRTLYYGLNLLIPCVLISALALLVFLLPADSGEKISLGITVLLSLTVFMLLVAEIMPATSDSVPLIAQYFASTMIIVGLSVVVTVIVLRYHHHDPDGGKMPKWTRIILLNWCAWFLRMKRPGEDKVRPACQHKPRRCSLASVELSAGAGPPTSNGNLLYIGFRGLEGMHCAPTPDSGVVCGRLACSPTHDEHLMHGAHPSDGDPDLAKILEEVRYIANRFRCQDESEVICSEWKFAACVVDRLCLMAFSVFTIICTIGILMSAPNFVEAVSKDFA

Row | Structure (SMILES) | Ki [1] | Ki [2] | Ratio Ki (Rattus norvegicus)
1 | c1cncc(N2CC3CC(C2)N3)c1 | 1.36 nM | 0.056 nM | 24.3
2 | Brc1ccc(N2CC3CC(C2)N3)cn1 | 50.5 nM | 0.039 nM | 1300
3 | Clc1ccc(N2CC3CC(C2)N3)nn1 | 25 nM | 0.168 nM | 149
4 | O=[N+]([O-])c1ccc(N2CC3CC(C2)N3)cc1 | 28000 nM | 1.2 nM | 23300
5 | CN1C2CC1CN(c1ccc(Cl)nc1)C2 | 20 nM | 0.43 nM | 46.5
6 | Clc1ccc(N2CC3CC(C2)N3)cn1 | 4.1 nM | 0.023 nM | 178
